Data set [1] is described as follows: Solubility in phosphate buffer at pH 2.5. Type of data set: physicochemical. In a few lines:
(§1)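 Solubility was measured at rt in phosphate buffer (5.53% aq citric acid/1.75% aq Na₂HPO₄) adjusted to pH 2.5, 5.5 or 7.4. Dissolved compound was quantified by HPLC.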

The target in data set [2] is T1, Sterol O-acyltransferase 1 (Rattus norvegicus, UniProt O70536).
T1 sequence (O70536 whole entry): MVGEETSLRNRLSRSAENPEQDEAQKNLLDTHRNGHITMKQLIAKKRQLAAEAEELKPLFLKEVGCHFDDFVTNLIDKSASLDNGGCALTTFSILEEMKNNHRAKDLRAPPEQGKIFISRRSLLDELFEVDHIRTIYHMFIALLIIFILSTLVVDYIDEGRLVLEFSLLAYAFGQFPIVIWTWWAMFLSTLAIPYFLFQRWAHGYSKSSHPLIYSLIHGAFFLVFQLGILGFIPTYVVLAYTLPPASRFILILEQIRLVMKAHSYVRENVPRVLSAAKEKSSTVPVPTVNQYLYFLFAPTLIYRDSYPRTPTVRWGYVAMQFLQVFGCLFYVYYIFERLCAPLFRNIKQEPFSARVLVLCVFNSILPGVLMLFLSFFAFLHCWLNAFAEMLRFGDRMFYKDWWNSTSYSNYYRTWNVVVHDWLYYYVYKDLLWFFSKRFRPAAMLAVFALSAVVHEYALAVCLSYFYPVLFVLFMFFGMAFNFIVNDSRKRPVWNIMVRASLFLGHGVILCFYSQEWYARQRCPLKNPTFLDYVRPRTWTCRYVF
In words: Inhibitory activity against ACAT in rat macrophages.

Data set [3] can be described thus: Solubility in phosphate buffer at pH 5.5. Format: physicochemical. The method in brief:
as §1

A short description of data set [4]: Solubility in phosphate buffer at pH 7.4. Type of data set: physicochemical. The method in brief:
as §1

Data set [5] in a line: Cmax in rabbit administered with 1.0 mg/kg/day for 21 days. Type of data set: ADME, organism-based, Oryctolagus cuniculus. Conditions: in vivo. Also noted: dose 1 mg/kg/day. The method in brief: (§2)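 Rabbits were dosed orally at 1.0 mg/kg/day for 21 days. Blood drug levels gave Cmax and AUC over 0–24 h. Serum total cholesterol was measured under the same regimen and expressed relative to control animals.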

Data set [6] in a line: Cmax in mice administered with 30 mg/kg po. Format: ADME, organism-based. Also noted: dose 30 mg/kg, route oral. As to conditions: mouse, in vivo.
Another data set deals with Oryctolagus cuniculus. Put plainly: Decrease in serum total cholesterol in rabbit administered with 1.0 mg/kg/day for 21 days compared to control. Format: ADME, organism-based. Conditions: in vivo, 504 h. Also noted: scale not given: the % may be the effect or the level left. The method in brief:
as §2

A short description of data set [7]: AUC in rabbit administered with 1.0 mg/kg/day for 21 days. Format: ADME, organism-based, Oryctolagus cuniculus. As to conditions: plasma. In a few lines: as §2

With `CCCCn1c(=O)c(NC(=O)Nc2c(C(C)C)cccc2C(C)C)c(-c2cccc(OC)c2)c2cccnc21`, the solubility in data set [1], in data set [3] and in data set [4] was less than 1 µg/mL throughout. Moreover, the IC50 – broadly, the concentration that inhibits the measured activity by half – in data set [2] worked out at 11 nM.
Turning to `CCCCn1c(=O)c(NC(=O)Nc2c(C(C)C)cc(N)cc2C(C)C)c(-c2cccc(OCCCN3CCCC3)c2)c2cccnc21.Cl.Cl`, the solubility (as a rule, how much of the substance goes into solution per volume) is greater than 1000 µg/mL in data set [1], 200 µg/mL in data set [3] and 130 µg/mL in data set [4]. In data set [2], this compound gave an IC50 of 427 nM.
Turning to `CCCCn1c(=O)c(NC(=O)Nc2c(C(C)C)cc(CN(CC)CC)cc2C(C)C)c(-c2cccc(OC)c2)c2cccnc21.Cl`, the figures for the solubility in data set [1], in data set [3] and in data set [4] were greater than 1000 µg/mL, 1000 µg/mL and 62 µg/mL, respectively. Also, the IC50 in data set [2] came to 680 nM.
For `CCCCn1c(=O)c(NC(=O)Nc2c(C(C)C)cc(N)cc2C(C)C)c(-c2cccc(OCCCN(CC)CC)c2)c2cccnc21.Cl.Cl` the same measures were greater than 1000 µg/mL, 690 µg/mL, 640 µg/mL and 452 nM.
Turning to `CCCCn1c(=O)c(NC(=O)Nc2c(C(C)C)ccc(N)c2C(C)C)c(-c2cccc(OCCCO)c2)c2cccnc21.Cl`, the results for the solubility in data set [1], in data set [3] and in data set [4] were greater than 1000 µg/mL, 19 µg/mL and 17 µg/mL, respectively. The same compound came in with an IC50 in data set [2] of 43 nM.
For `CCCCn1c(=O)c(NC(=O)Nc2c(C(C)C)cc(N)cc2C(C)C)c(-c2cccc(OCCO)c2)c2cccnc21.Cl`, the solubility was greater than 1000 µg/mL in data set [1], 32 µg/mL in data set [3] and 30 µg/mL in data set [4]. The IC50 in data set [2] was greater than 1000 nM.
For `CCCCn1c(=O)c(NC(=O)Nc2c(C(C)C)cc(N)cc2C(C)C)c(-c2cccc(OCCCCO)c2)c2cccnc21.Cl`, the results for the solubility in data set [1], in data set [3] and in data set [4] were 680 µg/mL, 7 µg/mL and 5 µg/mL, respectively. In data set [2], this compound displayed an IC50 of 61 nM.
In the case of `CCCCn1c(=O)c(NC(=O)Nc2c(C(C)C)cc(N)cc2C(C)C)c(-c2cccc(OCCCO)c2)c2cccnc21.Cl`, the solubility in data set [1] was greater than 1000 µg/mL; in data set [3], 14 µg/mL; in data set [4], 10 µg/mL. For the same compound, the Cmax (commonly the highest concentration seen after dosing) is 16 ng/mL in data set [5] and 21300 ng/mL in data set [6]. For the same compound, the midpoint of inhibition in data set [2], the IC50, lay at 21 nM. Moreover, the Activity in the data set with Oryctolagus cuniculus amounted to 53%. In addition, the AUC (in general, concentration integrated over time) at 504 h in data set [7] is 39.8 ng·h/mL.
Consider `CCCCn1c(=O)c(NC(=O)Nc2c(C(C)C)cc(N)cc2C(C)C)c(-c2cccc(OCCCN3CCCCC3)c2)c2cccnc21.Cl.Cl`, for which the solubility in data set [1] was greater than 1000 µg/mL; in data set [3] it was 180 µg/mL; in data set [4] it was 200 µg/mL. In data set [2], this compound came in with an IC50 of 540 nM.
For `CCCCn1c(=O)c(NC(=O)Nc2c(C(C)C)cc(N)cc2C(C)C)c(-c2cccc(OC)c2)c2cccnc21.Cl`, the solubility in data set [1] was 22 µg/mL; in data set [3], 1 µg/mL; in data set [4], less than 1 µg/mL. Moreover, the IC50 in data set [2] worked out at 8.3 nM.
Taken in the same sequence, the figures for `CCCCn1c(=O)c(NC(=O)Nc2c(C(C)C)ccc(N)c2C(C)C)c(-c2cccc(OC)c2)c2cccnc21.Cl` were 700 µg/mL, 1 µg/mL, 1 µg/mL and 14 nM.
For `CCCCn1c(=O)c(NC(=O)Nc2c(C(C)C)ccnc2C(C)C)c(-c2cccc(OC)c2)c2cccnc21.Cl` the same measures were greater than 1000 µg/mL, 19 µg/mL, 5 µg/mL and 5.4 nM.
On to `CCCCn1c(=O)c(NC(=O)Nc2c(C(C)C)cc(CN)cc2C(C)C)c(-c2cccc(OC)c2)c2cccnc21.Cl`, for which the solubility turned out to be 220 µg/mL in data set [1], 23 µg/mL in data set [3] and 36 µg/mL in data set [4]. In data set [2], this compound had an IC50 of 382 nM.

For the origin of these results see ChEMBL document CHEMBL1147783, “Synthesis and biological activity of novel 4-phenyl-1,8-naphthyridin-2(1H)-on-3-yl ureas: potent acyl-CoA:cholesterol acyltransferase inhibitor with improved aqueous solubility” (Bioorg Med Chem Lett, 2006).
